What was measured:
human beings [1] = conditions: cited from earlier work
healthy men [2] = assay type: in vivo, human beings; conditions: study A
Outline: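 Six healthy normoglycemic, normolipidemic men took part in a randomized, single-blind crossover (visits 4 weeks apart). After an overnight fast, liquid mixed-macronutrient formula was infused nasoduodenally for 15 h from 4 AM. A pancreatic clamp (somatostatin, insulin, glucagon, growth hormone) started at 7 AM. At 9 AM came primed constant d3-leucine for 10 h plus s.c. GLP-2 1500 ug or placebo. AUC covered the first 3 h. Multicompartmental modelling gave FCR.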

[3] = Plasma total GLP-2 concentration after subcutaneous GLP-2; assay type: in vivo, human beings; conditions: 1500 μg of GLP-2 subcutaneously
Outline: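 Plasma total GLP-2 was measured during the study A visits in healthy men (randomized, single-blind crossover, visits 4 weeks apart). After an overnight fast, subjects received nasoduodenal formula feeding under a pancreatic clamp, then a single subcutaneous GLP-2 dose (1500 ug) or placebo at 9 AM. Sampling continued over the kinetic study.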

healthy men [4] = assay type: in vivo, human beings; conditions: study B
Outline: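 Six healthy men were studied in a randomized, single-blind crossover (visits 4 weeks apart). At 7 am they drank a liquid meal containing 120,000 IU retinyl palmitate, with no food thereafter. At 2 pm (T = 0, 7 h post-meal) they received s.c. GLP-2 1500 mcg or placebo, with blood sampled for 3 h. TRL TG, retinyl palmitate and apoB-48 were measured. Incremental AUC over 0–3 h used the T = 0 concentration as baseline.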

human beings [5] = conditions: intravenous infusion of native GLP-2, human beings; cited from earlier work
[6] = GLP-2 1500 μg s.c. single dose, n = 6, vs placebo P = .03
[7] = GLP-2 1500 μg s.c., n = 6, vs placebo P = .02
[8] = GLP-2 1500 mcg s.c. 7 h after meal, N = 6, vs placebo P = .002

## N[C@@H](CC(=O)N1CCn2c(nnc2C(F)(F)F)C1)Cc1cc(F)c(F)cc1F [sitagliptin]
Human beings [1]; acute
  effect on chylomicron production in human beings: acutely reduces chylomicron production

## exenatide
Human beings [1]
  effect on chylomicron secretion in human beings: reduces chylomicron secretion

## glucagon-like peptide-2 [GLP-2]
Healthy men [2]; [6]
  plasma TG area under the concentration curve in the first 3 hours (AUC0-3): 3.1 ± 0.4 mmol/L/h
  plasma TG peak concentration at 1 hour: 1.23 ± 0.20 mmol/L
Healthy men [2]; [7]
  TRL apoB-48 AUC0-3: 19.3 ± 5.0 mg/L/h
  TRL apoB-48 peak concentration 1 hour after administration: 9.5 ± 2.6 mg/L
Healthy men [2]; GLP-2 1500 μg s.c., n = 6, vs placebo P = .15
  TRL TG peak concentration at 1 hour: 0.79 ± 0.09 mmol/L
Healthy men [2]; GLP-2 1500 μg s.c., n = 6, vs placebo P = .24
  TRL TG AUC0-3: 1.9 ± 0.2 mmol/L/h
Healthy men [2]; GLP-2 1500 μg s.c., n = 6, vs placebo P = .5
  TRL apoB-100 mean concentration for the 10-hour kinetics study: 74.8 ± 7.4 mg/L
Healthy men [2]; GLP-2 1500 μg s.c., n = 6, vs placebo P = .95
  TRL apoB-100 AUC0-3: 216 ± 21.9 mg/L/h
Healthy men [2]; GLP-2 1500 μg s.c., pancreatic clamp, vs placebo P = .01
  mean plasma glucagon concentration: 143.3 ± 14.2 pg/mL
Healthy men [2]; GLP-2 1500 μg s.c., pancreatic clamp, vs placebo P = .049
  mean plasma glucose concentration: 8.7 ± 0.3 mmol/L
Healthy men [2]; during kinetic study
  plasma FFA concentration, GLP-2 vs placebo: no significant difference
  plasma insulin concentration, GLP-2 vs placebo: no significant difference
[3]
  GLP-2 concentration at 4 hours relative to the level at 2 hours: approximately half
[3]; 2 and 4 hours after administration
  plasma total GLP-2 concentration compared with placebo: significantly increased
Healthy men [4]
  plasma glucose concentration, GLP-2 vs placebo: no significant difference
Healthy men [4]; [8]
  TRL TG iAUC0-3: 0.28 ± 0.16 mmol/L/h
  TRL retinyl palmitate iAUC0-3: 0.86 ± 0.21 µmol/L/h
Healthy men [4]; GLP-2 1500 mcg s.c. 7 h after meal, n = 5, vs placebo P = .003
  chylomicron (Sf > 400) retinyl palmitate peak concentration at 60 minutes: 0.38 ± 0.06 µmol/L
Healthy men [4]; GLP-2 1500 mcg s.c. 7 h after meal, n = 6, vs placebo P = .04
  TRL apoB-48 iAUC0-3: 1.45 ± 1.72 mg/L/h
Healthy men [4]; GLP-2 1500 mcg s.c. 7 h after meal, vs placebo P = .003
  TRL TG peak increment: 0.42 ± 0.11
Healthy men [4]; GLP-2 1500 mcg s.c. 7 h after meal, vs placebo P = .006
  TRL apoB-48 peak increment: 2.1 ± 0.8
Human beings [5]
  effect on postprandial plasma TG and free fatty acid (FFA) concentrations: increase

Reference: paper PMC4316201 (Gastroenterology, 2014)
